Experimental data taken from ChEMBL document CHEMBL1811821, “Cystic fibrosis: a new target for 4-Imidazo[2,1-b]thiazole-1,4-dihydropyridines” (J Med Chem, 2011).
The source made the active and inactive calls. No cut-off for these calls is given here.

Assays:
[1] = system: Cystic fibrosis transmembrane conductance regulator (Homo sapiens), P13569 [F508del]; assay: Activity at CFTR F508 deletion mutant expressed in forskolin-stimulated FRT cells assessed as maximal increase in iodine influx measured as YFP quenching rate at 0.2 uM after 24 hrs by fluorescence assay; format: cell-based
Cystic fibrosis transmembrane conductance regulator (Homo sapiens), P13569 [F508del], sequence (P13569 as listed by the source): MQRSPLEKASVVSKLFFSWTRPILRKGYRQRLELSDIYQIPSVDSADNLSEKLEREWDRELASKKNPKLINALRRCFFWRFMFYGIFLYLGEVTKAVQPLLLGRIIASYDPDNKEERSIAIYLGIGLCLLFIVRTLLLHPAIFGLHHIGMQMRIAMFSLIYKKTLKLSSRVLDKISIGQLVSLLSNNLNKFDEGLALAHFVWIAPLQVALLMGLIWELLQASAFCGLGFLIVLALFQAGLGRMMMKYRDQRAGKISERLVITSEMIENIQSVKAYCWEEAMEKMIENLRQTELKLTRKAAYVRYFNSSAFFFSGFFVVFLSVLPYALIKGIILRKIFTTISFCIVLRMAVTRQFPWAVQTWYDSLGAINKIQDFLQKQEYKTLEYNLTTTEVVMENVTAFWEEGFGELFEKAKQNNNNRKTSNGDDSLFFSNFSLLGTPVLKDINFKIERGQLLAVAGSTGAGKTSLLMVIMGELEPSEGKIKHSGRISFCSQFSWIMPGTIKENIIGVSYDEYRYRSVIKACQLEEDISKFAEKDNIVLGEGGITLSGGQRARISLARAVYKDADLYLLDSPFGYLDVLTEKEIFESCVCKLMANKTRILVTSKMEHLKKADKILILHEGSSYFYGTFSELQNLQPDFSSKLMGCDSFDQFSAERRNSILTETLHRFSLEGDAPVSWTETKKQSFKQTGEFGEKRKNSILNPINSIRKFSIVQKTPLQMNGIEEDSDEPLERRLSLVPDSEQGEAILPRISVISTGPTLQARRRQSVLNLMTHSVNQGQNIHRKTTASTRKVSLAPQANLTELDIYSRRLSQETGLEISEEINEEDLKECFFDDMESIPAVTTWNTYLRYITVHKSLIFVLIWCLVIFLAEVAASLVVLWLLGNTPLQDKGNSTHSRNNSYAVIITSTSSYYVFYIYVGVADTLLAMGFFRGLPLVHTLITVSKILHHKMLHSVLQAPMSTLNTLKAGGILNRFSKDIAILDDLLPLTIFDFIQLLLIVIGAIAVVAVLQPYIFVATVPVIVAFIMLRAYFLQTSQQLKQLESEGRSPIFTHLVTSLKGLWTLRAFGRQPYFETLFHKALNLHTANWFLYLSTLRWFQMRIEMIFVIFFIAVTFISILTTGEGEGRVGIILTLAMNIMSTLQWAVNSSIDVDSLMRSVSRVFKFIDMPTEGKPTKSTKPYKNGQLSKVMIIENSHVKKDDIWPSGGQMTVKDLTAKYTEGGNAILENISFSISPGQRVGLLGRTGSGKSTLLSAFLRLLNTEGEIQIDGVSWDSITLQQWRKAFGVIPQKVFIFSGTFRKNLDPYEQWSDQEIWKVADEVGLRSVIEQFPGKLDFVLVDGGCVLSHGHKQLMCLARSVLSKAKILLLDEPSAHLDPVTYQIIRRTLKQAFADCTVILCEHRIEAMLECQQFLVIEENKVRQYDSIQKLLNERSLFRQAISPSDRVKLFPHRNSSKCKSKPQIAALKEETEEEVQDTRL
How it was run: (§1)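 ΔF508-CFTR and halide-sensitive YFP coexpressed in FRT cells, held at 27 °C for 24 h for rescue, then stimulated 30–40 min with 20 μM forskolin with or without compound at 0.2, 2 and 20 μM. Fluorescence read before and after I– addition (100 mM final). Normalized decay fitted exponentially for maximal quenching rate; dose–response fitted with Hill equation for potency and maximal effect. Three independent determinations.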

[2] = Negative ionotropic activity in potassium depolarized guinea pig longitudinal smooth muscle assessed as inhibition of calcium-induced contraction; format: functional, Cavia porcellus
[3] = Binding affinity to CFTR F508 deletion mutant expressed in forskolin-stimulated FRT cells assessed as increase in iodine influx measured as YFP quenching rate after 24 hrs by fluorescence assay; format: cell-based; how it was run: as §1
[4] = Ratio EC50 for nifedipine to compound for negative […] activity against potassium-induced contraction in left atrium of guinea pig; format: functional, Cavia porcellus, Cardiac atrium
[5] = system: Cystic fibrosis transmembrane conductance regulator (Homo sapiens), P13569 [F508del]; assay: Activity at CFTR F508 deletion mutant expressed in forskolin-stimulated FRT cells assessed as maximal increase in iodine influx measured as YFP quenching rate after 24 hrs by fluorescence assay; format: cell-based; how it was run: as §1
[6] = Bronchodilatory activity in guinea pig trachea assessed as inhibition of carbachol-induced contraction; format: functional, tissue-based, Cavia porcellus
Cavia porcellus [7] = species: Cavia porcellus; assay: Negative ionotropic activity in potassium depolarized guinea pig longitudinal smooth muscle assessed as inhibition of calcium-induced contraction at 5 X 10^-8 M; format: functional
[8] = system: Cystic fibrosis transmembrane conductance regulator (Homo sapiens), P13569 [F508del]; assay: Activity at CFTR F508 deletion mutant expressed in forskolin-stimulated FRT cells assessed as maximal increase in iodine influx measured as YFP quenching rate up to 20 uM after 24 hrs by fluorescence assay; format: cell-based; how it was run: as §1
[9] = Bronchodilatory activity in guinea pig trachea assessed as inhibition of carbachol-induced contraction at 10^-5 M; format: functional; details: Cavia porcellus
Cavia porcellus [10] = species: Cavia porcellus; assay: Negative ionotropic activity in potassium depolarized guinea pig longitudinal smooth muscle assessed as inhibition of calcium-induced contraction at 10^-5 M; format: functional
Cavia porcellus [11] = species: Cavia porcellus; assay: Negative ionotropic activity in potassium depolarized guinea pig longitudinal smooth muscle assessed as inhibition of calcium-induced contraction at 5 X 10^-7 M; format: functional
[12] = Bronchodilatory activity in guinea pig trachea assessed as inhibition of carbachol-induced contraction at 10^-4 M; format: functional; details: Cavia porcellus
Cavia porcellus [13] = species: Cavia porcellus; assay: Negative ionotropic activity in potassium depolarized guinea pig longitudinal smooth muscle assessed as inhibition of calcium-induced contraction at 10^-6 M; format: functional
[14] = Negative ionotropic activity against potassium-induced contraction in guinea pig left atrium assessed as […] at 10^-4 M relative to control; format: functional; details: Cavia porcellus, Cardiac atrium
How it was run: (§2)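 Isolated guinea pig left atrium paced at 1 Hz. Drugs added cumulatively. Negative inotropic effect expressed as percent change from control, n = 5–6. […] Student's t-test against control at each concentration, P < 0.05. Mean ± SEM.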

[15] = Negative chronotropic activity against potassium-induced contraction in guinea pig right atrium assessed as decrease atrial rate; format: functional, tissue-based; details: Cavia porcellus, Cardiac atrium
How it was run: (§3)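 Spontaneously beating isolated guinea pig right atrium, pretreatment rate 165–190 beats/min. Drugs added cumulatively. Decrease in atrial rate expressed as percent change from control, n = 7–8. […] Control versus treated tested at each concentration by Student's t-test, P < 0.05. Mean ± SEM.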

[16] = Negative chronotropic activity against potassium-induced contraction in guinea pig right atrium assessed as decrease atrial rate at 10^-4 M relative to control; format: functional; details: Cavia porcellus, Cardiac atrium; how it was run: as §3
Aorta [17] = assay: Vasorelaxant activity in potassium depolarized guinea pig aortic strip assessed as inhibition of calcium-induced contraction at 10^-4 M; format: functional; details: Cavia porcellus
How it was run: (§4)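 Guinea pig aortic strips depolarized with 80 mM K+, with cumulative drug addition. Relaxation given as mean ± SEM. […] Student's t-test against control, P < 0.05.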

[18] = Negative ionotropic activity against potassium-induced contraction in guinea pig left atrium assessed as decrease in developed tension; details: Cavia porcellus, Cardiac atrium
[19] = Ratio EC50 for negative chronotropic activity against potassium-induced contraction in guinea pig right atrium to EC50 for negative […] activity against potassium-induced contraction in guinea pig left atrium; format: functional, Cavia porcellus, Cardiac atrium
[20] = Negative ionotropic activity against potassium-induced contraction in guinea pig left atrium assessed as […] at 10^-6 M relative to control; format: functional; details: Cavia porcellus, Cardiac atrium; how it was run: as §2
Aorta [21] = assay: Vasorelaxant activity in potassium depolarized guinea pig aortic strip assessed as inhibition of calcium-induced contraction at 10^-5 M; format: functional; details: Cavia porcellus; how it was run: as §4
[22] = Negative chronotropic activity against potassium-induced contraction in guinea pig right atrium assessed as decrease atrial rate at 10^-5 M relative to control; format: functional; details: Cavia porcellus, Cardiac atrium; how it was run: as §3
[23] = Negative ionotropic activity against potassium-induced contraction in guinea pig left atrium assessed as […] at 5 X 10^-6 M relative to control; format: functional; details: Cavia porcellus, Cardiac atrium; how it was run: as §2
[24] = Negative chronotropic activity against potassium-induced contraction in guinea pig right atrium assessed as decrease atrial rate at 10^-6 M relative to control; format: functional; details: Cavia porcellus, Cardiac atrium; how it was run: as §3

Compound	Activity [1]	IC50 [2] [nM]	Kd [3] [nM]	Emax [5] [ms-1]	Activity [8]	inhibition (Cavia porcellus [10]) [%]	other results
COC(=O)C1=C(C)NC(C)=C(C(=O)OC)C1c1c(C)nc2sc(Cl)cn12	inactive	550	42900	60	–	–	Ratio EC50 [4]: 2.6
COC(=O)C1=C(C)NC(C)=C(C(=O)OC)C1c1c(-c2cccc(OC(F)(F)F)c2)nc2sccn12	inactive	18	1400	64	–	–	IC50 [6]: 58 nM; inhibition (Cavia porcellus [7]): 76%
COC(=O)C1=C(C)NC(C)=C(C(=O)OC)C1c1c(C)nc2sc(C)cn12	inactive	8830	–	–	inactive	70	inhibition at 10 µM [9]: 27%
COC(=O)C1=C(C)NC(C)=C(C(=O)OC)C1c1c(-c2cc(OC)ccc2OC)nc2sc(C)cn12	inactive	4890	–	–	inactive	74	–
COC(=O)C1=C(C)NC(C)=C(C(=O)OC)C1c1c(-c2cc(OC)c([N+](=O)[O-])cc2OC)nc2sc(Cl)cn12	inactive	74	–	–	inactive	–	inhibition (Cavia porcellus [11]): 92%; inhibition at 100 µM [12]: 35%
COC(=O)C1=C(C)NC(C)=C(C(=O)OC)C1c1c(Cl)nc2scc(C)n12	inactive	510	21400	60	–	–	Ratio EC50 [4]: 2.6
COC(=O)C1=C(C)NC(C)=C(C(=O)OC)C1c1c(Cl)nc2sc(C)c(C)n12	inactive	320	10900	60	–	–	inhibition (Cavia porcellus [13]): 78%
COC(=O)C1=C(C)NC(C)=C(C(=O)OC)C1c1c(-c2ccccc2OC(F)(F)F)nc2sccn12	inactive	–	–	–	inactive	–	inhibition at 10 µM [9]: 47%
COC(=O)C1=C(C)NC(C)=C(C(=O)OC)C1c1c(-c2ccccc2)nc2n1CCS2	inactive	260	–	–	inactive	–	inhibition at 100 µM [14]: 78%; EC50 [15]: 8630 nM; inhibition at 100 µM [16]: 90%; inhibition at 100 µM (Aorta [17]): 46%; EC50 [18]: 390 nM; inhibition (Cavia porcellus [13]): 80%; Ratio EC50 [19]: 22
C=CCOC(=O)C1=C(C)NC(C)=C(C(=O)OCC=C)C1/C=C/c1ccccc1OC	–	940	400	59	–	68	inhibition at 1 µM [20]: 83%; inhibition at 10 µM (Aorta [21]): 1%; inhibition at 10 µM [9]: 29%; inhibition at 10 µM [22]: 6%; EC50 [18]: 34 nM
C=CCOC(=O)C1=C(C)NC(C)=C(C(=O)OCC=C)C1c1c(-c2cc(OC)ccc2OC)nc2sccn12	inactive	320	–	–	inactive	–	inhibition at 100 µM (Aorta [17]): 31%; inhibition at 5 µM [23]: 81%; EC50 [18]: 340 nM; inhibition at 1 µM [24]: 32%
CCc1cn2c(C3C(C(=O)OC)=C(C)NC(C)=C3C(=O)OC)c(-c3cc(OC)ccc3OC)nc2s1	inactive	2160	–	–	inactive	92	–
COC(=O)C1=C(C)NC(C)=C(C(=O)OC)C1c1c(-c2ccc(OC)c(OC)c2)nc2sccn12	inactive	450	–	–	inactive	–	inhibition (Cavia porcellus [13]): 90%
